Assay results published in ChEMBL document CHEMBL1240314, “Small-molecule inhibitor of p53 binding to mitochondria protects mice from gamma radiation” (2006).
The source made the active and inactive calls. No cut-off for these calls is given here.

How the values were obtained:
[1] = molecular target: Cellular tumor antigen p53 (Homo sapiens) (UniProt P04637); assay: Inhibition of p53-dependent transactivation of p21 in gamma-stimulated human ConA cells; assay type: cell-based
Procedure, shortened: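 ConA cells given 10 µM test agent and 10 Gy gamma irradiation. Protein extracts taken 6 h post-irradiation and p21 detected by immunoblotting.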

NCI-H1299 [2] = assay: Antiapoptotic activity against staurosporine-induced cell death in human H1299 cells assessed as caspase 3 activity at 10 uM after 24 hrs; assay type: functional, cell-based
HeLa [3] = assay: Antiapoptotic activity against staurosporine-induced cell death in human HeLa cells assessed as caspase 3 activity at 10 uM after 24 hrs; assay type: functional, cell-based
NCI-H1299 [4] = assay: Antiapoptotic activity against staurosporine-induced cell death in human H1299 cells assessed as caspase 7 activity at 10 uM after 24 hrs; assay type: functional, cell-based
HeLa [5] = assay: Antiapoptotic activity against staurosporine-induced cell death in human HeLa cells assessed as caspase 7 activity at 10 uM after 24 hrs; assay type: functional, cell-based
[6] = molecular target: Cellular tumor antigen p53 (Homo sapiens) (UniProt P04637); assay: Inhibition of p53-mediated transactivation in human MCF7 cells in presence of 0.5 ug/ml of doxorubicin after 24 hrs by beta-galactosidase reporter gene assay; assay type: cell-based
Procedure, shortened: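 MCF7 cells with a p53-responsive lacZ reporter treated with Dox 0.5 mg ml–1 (so in the source) plus a range of compound concentrations; β-galactosidase measured colorimetrically in cell extracts after 24 h; means ± s.d., n = 3.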

[7] = molecular target: Cellular tumor antigen p53 (Homo sapiens) (UniProt P04637); assay: Inhibition of p53-mediated transactivation in human MCF7 cells in presence of 50 ug/ml of 5-fluorouracil after 24 hrs by beta-galactosidase reporter gene assay; assay type: cell-based
Procedure, shortened: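 MCF7 cells carrying a lacZ reporter under a p53-responsive promoter, treated with 5-FU 50 µg ml–1 across a range of test-agent concentrations. β-galactosidase measured colorimetrically in cell extracts after 24 h drug incubation. Means ± s.d., n = 3.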

Chain of Cellular tumor antigen p53 (Homo sapiens) (P04637 whole entry, looked up): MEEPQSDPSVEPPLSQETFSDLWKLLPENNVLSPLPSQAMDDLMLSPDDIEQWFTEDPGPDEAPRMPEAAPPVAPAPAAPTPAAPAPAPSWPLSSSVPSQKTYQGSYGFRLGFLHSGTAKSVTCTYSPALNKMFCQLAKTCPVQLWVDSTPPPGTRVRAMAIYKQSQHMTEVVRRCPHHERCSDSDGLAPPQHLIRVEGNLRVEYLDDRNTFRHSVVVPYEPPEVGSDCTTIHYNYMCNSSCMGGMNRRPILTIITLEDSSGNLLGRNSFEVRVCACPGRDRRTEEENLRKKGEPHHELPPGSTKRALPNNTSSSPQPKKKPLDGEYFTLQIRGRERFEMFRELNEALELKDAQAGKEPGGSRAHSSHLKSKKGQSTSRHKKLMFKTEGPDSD

Q: For `Cc1ccc(C(=O)Cn2c3c(sc2=N)CCCC3)cc1`, which inhibition [1] is on record?
A: Active

Q: `CN[C@@H]1C[C@H]2O[C@@](C)([C@@H]1OC)n1c3ccccc3c3c4c(c5c6ccccc6n2c5c31)C(=O)NC4` was tested. Which Activity (NCI-H1299 [2]) did it give?
A: inactive

Q: What about the Activity (HeLa [3]) of the same compound?
A: inactive

Q: What about the Activity (NCI-H1299 [4]) of the same compound?
A: inactive

Q: And the Activity (HeLa [5])?
A: inactive

Q: Which inhibition [6] does the source give for `COc1cccc2c1C(=O)c1c(O)c3c(c(O)c1C2=O)C[C@@](O)(C(=O)CO)C[C@@H]3O[C@H]1C[C@H](N)[C@H](O)[C@H](C)O1` here?
A: inactive

Q: With `O=c1[nH]cc(F)c(=O)[nH]1` as the compound, how does the inhibition [7] read?
A: inactive
